Measurements from ChEMBL document CHEMBL1208681, “Synthesis and antitumor activities of novel 1,4-disubstituted phthalazine derivatives” (Eur J Med Chem, 2010).

What was measured:
MDA-MB-231 [1] = test: Cytotoxicity against human MDA-MB-231 cells after 72 hrs by MTT assay; format: functional, cell-based; settings: MDA-MB-231, 72 h
Method in brief: (§1)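 Cells grown in MEM with 10% FBS. About 4 × 10^3 cells per well were seeded and held 24 h at 37 °C in 5% CO2. Compounds were added at the indicated final concentrations for 72 h. MTT was added to 5 µg/mL final for 4 h at 37 °C. Formazan was dissolved in DMSO and read at 492 nm against 630 nm reference. Each line was tested twice; IC50 is the mean of two determinations.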

HT-29 [2] = test: Cytotoxicity against human HT-29 cells after 72 hrs by MTT assay; format: functional, cell-based; method in brief: as §1
A549 [3] = test: Cytotoxicity against human A549 cells after 72 hrs by MTT assay; format: functional, cell-based; method in brief: as §1
MDA-MB-231 [4] = test: Ratio of IC50 for compound to IC50 for PTK-787 for human MDA-MB-231 cells; format: functional
HT-29 [5] = test: Ratio of IC50 for compound to IC50 for PTK-787 for human HT-29 cells; format: functional
A549 [6] = test: Ratio of IC50 for compound to IC50 for PTK-787 for human A549 cells; format: functional
[7] = Homo sapiens, HT-29, 72 h, read-out: IC50
[8] = Homo sapiens, A549, 72 h, read-out: IC50

Cc1ccccc1NC(=O)CN1CCN(c2nnc(Cc3ccccc3)c3ccccc23)CC1
IC50 (MDA-MB-231 [1]): 17300 nM
IC50 (HT-29 [2]; [7]): 113 µM
IC50 (A549 [3]; a549): Not Active

O=C(CN1CCN(c2nnc(Cc3ccncc3)c3ccccc23)CC1)Nc1ccc(F)c(C(F)(F)F)c1
IC50 (MDA-MB-231 [1]): 1.9 nM
IC50 (HT-29 [2]; [7]): 1.11 µM
IC50 (A549 [3]; [8]): 16 µM

COc1ccc(NC(=O)CN2CCN(c3nnc(Cc4ccccc4)c4ccccc34)CC2)cc1OC
IC50 (MDA-MB-231 [1]): 32200 nM
IC50 (HT-29 [2]; [7]): 145 µM
IC50 (A549 [3]; a549): Not Active

Cc1ccc(NC(=O)CN2CCN(c3nnc(Cc4ccccc4)c4ccccc34)CC2)c(C)c1
IC50 (MDA-MB-231 [1]): 180000 nM
IC50 (HT-29 [2]; ht-29): Not Active
IC50 (A549 [3]; a549): Not Active

O=C(CN1CCN(c2nnc(Cc3ccccc3)c3ccccc23)CC1)Nc1ccc(F)c(C(F)(F)F)c1
IC50 (MDA-MB-231 [1]): 760 nM
IC50 (HT-29 [2]; [7]): 4.59 µM
IC50 (A549 [3]; [8]): 2.48 µM

O=C(CN1CCN(c2nnc(Cc3ccncc3)c3ccccc23)CC1)Nc1c(F)cccc1F
IC50 (MDA-MB-231 [1]): 1900 nM
IC50 (HT-29 [2]; [7]): 28.7 µM
IC50 (A549 [3]; [8]): 54.4 µM

Cc1ccc(F)cc1NC(=O)CN1CCN(c2nnc(Cc3ccncc3)c3ccccc23)CC1
IC50 (MDA-MB-231 [1]): 6.4 nM
IC50 (HT-29 [2]; [7]): 0.47 µM
IC50 (A549 [3]; [8]): 38.9 µM

O=C(CN1CCN(c2nnc(Cc3ccccc3)c3ccccc23)CC1)Nc1cccc(Br)c1
IC50 (MDA-MB-231 [1]): 3880 nM
IC50 (HT-29 [2]; [7]): 13.4 µM
IC50 (A549 [3]; a549): Not Active

O=C(CN1CCN(c2nnc(Cc3ccccc3)c3ccccc23)CC1)Nc1ccc(Br)cc1
IC50 (MDA-MB-231 [1]): 12400 nM
IC50 (HT-29 [2]; [7]): 60.2 µM
IC50 (A549 [3]; [8]): 2 µM

O=C(CN1CCN(c2nnc(Cc3ccncc3)c3ccccc23)CC1)Nc1ccc(F)c(F)c1
Ratio IC50 (MDA-MB-231 [4]): 69000
IC50 (MDA-MB-231 [1]): 0.84 nM
Ratio IC50 (HT-29 [5]): 10.8
IC50 (HT-29 [2]; [7]): 2.32 µM
Ratio IC50 (A549 [6]): 5.6
IC50 (A549 [3]; [8]): 3.79 µM

O=C(CN1CCN(c2nnc(Cc3ccccc3)c3ccccc23)CC1)Nc1ccc(F)c(F)c1
IC50 (MDA-MB-231 [1]): 2750 nM
IC50 (HT-29 [2]; [7]): 9.51 µM
IC50 (A549 [3]; [8]): 10.1 µM

Cc1cccc(Cl)c1NC(=O)CN1CCN(c2nnc(Cc3ccccc3)c3ccccc23)CC1
IC50 (MDA-MB-231 [1]): 3920 nM
IC50 (HT-29 [2]; [7]): 53.6 µM
IC50 (A549 [3]; [8]): 7.42 µM

Cc1ccccc1NC(=O)CN1CCN(c2nnc(Cc3ccncc3)c3ccccc23)CC1
IC50 (MDA-MB-231 [1]): 200 nM
IC50 (HT-29 [2]; [7]): 15 µM
IC50 (A549 [3]; [8]): 43.1 µM

O=C(CN1CCN(c2nnc(Cc3ccncc3)c3ccccc23)CC1)Nc1ccc(Br)cc1
IC50 (MDA-MB-231 [1]): 19 nM
IC50 (HT-29 [2]; [7]): 1.99 µM
IC50 (A549 [3]; [8]): 2.71 µM

O=C(CN1CCN(c2nnc(Cc3ccccc3)c3ccccc23)CC1)Nc1cccc(F)c1
IC50 (MDA-MB-231 [1]): 3730 nM
IC50 (HT-29 [2]; [7]): 95 µM
IC50 (A549 [3]; [8]): 130 µM

O=C(CN1CCN(c2nnc(Cc3ccncc3)c3ccccc23)CC1)Nc1ccc(F)c(Cl)c1
IC50 (MDA-MB-231 [1]): 4 nM
IC50 (HT-29 [2]; [7]): 0.88 µM
IC50 (A549 [3]; [8]): 12.3 µM

O=C(CN1CCN(c2nnc(Cc3ccccc3)c3ccccc23)CC1)Nc1cc(C(F)(F)F)ccc1Cl
IC50 (MDA-MB-231 [1]): 19500 nM
IC50 (HT-29 [2]; [7]): 66.8 µM
IC50 (A549 [3]; [8]): 89 µM

Cc1cccc(Cl)c1NC(=O)CN1CCN(c2nnc(Cc3ccncc3)c3ccccc23)CC1
IC50 (MDA-MB-231 [1]): 2670 nM
IC50 (HT-29 [2]; [7]): 22.6 µM
IC50 (A549 [3]; [8]): 7.19 µM

Clc1ccc(Nc2nnc(Cc3ccncc3)c3ccccc23)cc1 [VATALANIB]
IC50 (MDA-MB-231 [1]): 57700 nM
IC50 (HT-29 [2]; [7]): 22.1 µM
IC50 (A549 [3]; [8]): 21.2 µM

O=C(CN1CCN(c2nnc(Cc3ccccc3)c3ccccc23)CC1)Nc1c(F)cccc1F
IC50 (MDA-MB-231 [1]): 5490 nM
IC50 (HT-29 [2]; [7]): 19.7 µM
IC50 (A549 [3]; [8]): 84.5 µM

O=C(CN1CCN(c2nnc(Cc3ccncc3)c3ccccc23)CC1)Nc1cc(C(F)(F)F)ccc1Cl
IC50 (MDA-MB-231 [1]): 3.7 nM
IC50 (HT-29 [2]; [7]): 4.81 µM
IC50 (A549 [3]; [8]): 1.85 µM

O=C(CN1CCN(c2nnc(Cc3ccncc3)c3ccccc23)CC1)Nc1cccc(Br)c1
IC50 (MDA-MB-231 [1]): 1.7 nM
IC50 (HT-29 [2]; [7]): 1.35 µM
IC50 (A549 [3]; [8]): 1.53 µM

COc1ccc(NC(=O)CN2CCN(c3nnc(Cc4ccncc4)c4ccccc34)CC2)cc1OC
IC50 (MDA-MB-231 [1]): 100 nM
IC50 (HT-29 [2]; [7]): 40.1 µM
IC50 (A549 [3]; [8]): 26.5 µM

O=C(CN1CCN(c2nnc(Cc3ccncc3)c3ccccc23)CC1)Nc1cccc(F)c1
IC50 (MDA-MB-231 [1]): 4.4 nM
IC50 (HT-29 [2]; [7]): 6.13 µM
IC50 (A549 [3]; [8]): 4.6 µM

O=C(CN1CCN(c2nnc(Cc3ccccc3)c3ccccc23)CC1)Nc1ccc(F)c(Cl)c1
IC50 (MDA-MB-231 [1]): 7360 nM
IC50 (HT-29 [2]; [7]): 13.3 µM
IC50 (A549 [3]; a549): Not Active

Cc1ccc(F)cc1NC(=O)CN1CCN(c2nnc(Cc3ccccc3)c3ccccc23)CC1
IC50 (MDA-MB-231 [1]): 19200 nM
IC50 (HT-29 [2]; [7]): 170 µM
IC50 (A549 [3]; a549): Not Active

Cc1ccc(NC(=O)CN2CCN(c3nnc(Cc4ccncc4)c4ccccc34)CC2)c(C)c1
IC50 (MDA-MB-231 [1]): 240 nM
IC50 (HT-29 [2]; [7]): 1.93 µM
IC50 (A549 [3]; [8]): 45 µM
